# From PubChem BioAssay
# A selection: hits, their analogues and other compounds. The true share with any hit is near 4.2%.
# OX1R antag-1: antagonists of human orexin 1 receptor (OX1R) | OX1R-expressing cells, FRET antagonist read-out | O43613 | 330,000 tested, 1.8% active | inhibition, % at 6.6 µM; in the data active means inhibition mostly above about 38%, no sharp cut-off; inactive means mostly below about 40%;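 further: 0% = agonist challenge alone and 100% = reference antagonist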
# TAAR1 antag: human TAAR1 antagonism | 360,000 tested, 1.5% active | inhibition, % at 3 µM | AID 624466 | CHO RD-HGA16 TAAR1, Fluo-8 calcium fluorescence, antagonist | Q96RJ0;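 active means inhibition above a per-plate cutoff, the mean inhibition of test compounds on that plate plus 3 SD, cut at about 49% in these data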;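 further: 0% = DMSO plus EC80 beta-PEA response and 100% = DMSO alone without agonist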
# Target sequence (Q96RJ0 whole entry, looked up): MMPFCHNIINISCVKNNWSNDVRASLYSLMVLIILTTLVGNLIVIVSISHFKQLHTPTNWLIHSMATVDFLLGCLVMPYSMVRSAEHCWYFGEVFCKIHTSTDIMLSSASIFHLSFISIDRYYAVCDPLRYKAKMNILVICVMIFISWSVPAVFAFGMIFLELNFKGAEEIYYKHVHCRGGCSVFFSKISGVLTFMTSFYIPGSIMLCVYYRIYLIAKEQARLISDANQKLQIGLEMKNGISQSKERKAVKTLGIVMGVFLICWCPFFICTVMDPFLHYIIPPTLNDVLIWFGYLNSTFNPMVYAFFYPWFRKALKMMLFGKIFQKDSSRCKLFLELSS
#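 Assay system: CHO-derived RD-HGA16 cells stably expressing human TAAR1 plus Gα16. Timing: 140 s kinetic read after compound, 140 s after agonist. Technique: kinetic Fluo-8 calcium fluorescence measurement. Measure: % inhibition of agonist calcium response.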
# GalR3 antag: human GalR3 antagonism; HEK293 GalR3-CNG cAMP membrane potential fluorescence; galR3 body fused to GalR1 C-terminus; 360,000 tested, 0.44% active; inhibition, % at 3 µM; O60755;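 active means inhibition above the screen-wide average plus 3 SD, cut at about 13% in these data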;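 further: forskolin and galanin both at EC90 stimulate the cells; cAMP rise reported by CNG channel membrane potential dye signal; 0% = forskolin plus galanin with DMSO and 100% = forskolin alone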
# Target sequence (O60755 1-299 limits assumed): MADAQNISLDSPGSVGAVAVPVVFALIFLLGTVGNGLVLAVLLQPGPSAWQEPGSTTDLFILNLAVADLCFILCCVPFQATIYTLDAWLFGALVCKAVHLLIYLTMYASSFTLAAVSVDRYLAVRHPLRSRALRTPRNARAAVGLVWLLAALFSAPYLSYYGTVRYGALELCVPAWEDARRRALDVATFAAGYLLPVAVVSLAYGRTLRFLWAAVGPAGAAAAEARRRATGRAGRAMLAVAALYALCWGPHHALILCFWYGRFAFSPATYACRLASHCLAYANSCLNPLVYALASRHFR
# CHO parental Ca: counter-screen for OX1R antagonists: effect in parental CHO cells; parental CHO-K1, ATP-induced calcium, Fluo-8 fluorescence; inhibition, % at 5.6 µM; 330,000 tested, 0.63% active; AID 463079;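 active means inhibition above that plate's mean sample inhibition plus 3 SD, cut at about 26% in these data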;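 further: 0% = ATP-challenged DMSO wells and 100% = DMSO wells without ATP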
#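 Assay system: parental CHO cells; Read-out basis: percent inhibition of ATP-evoked calcium rise, normalized to controls; Benchmarks: ATP and no-ATP DMSO wells; Compound dosing: single nominal dose of 5.6 µM per compound; Signal: Fluo-8 calcium dye fluorescence; Also added: ATP as calcium-mobilizing challenge; Repeats: singlicate.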
# OX1R antag-2: blocks the human orexin 1 receptor | 330,000 tested, 0.43% active | CHO/OX1R cells, Fluo-8 calcium fluorescence, orexin A | O43613 | inhibition, % at 5 µM;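 active means inhibition above its plate's threshold, mean inhibition of all tested compounds on the plate plus 3 SD, cut at about 37% in these data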;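 further: 0% = orexin A challenge wells and 100% = SB-334867-A antagonist wells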
# TAAR1 agonist: agonists of human TAAR1 | CHO RD-HGA16 TAAR1, Fluo-8 calcium fluorescence; vehicle wells 0%, saturating PEA agonist 100% | activation, % at 3 µM | 360,000 tested, 0.99% active | AID 624467;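 active means activation above the mean activation of all test compounds in the run plus 3 SD, cut at about 38% in these data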
#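 Benchmarks: low control DMSO, high control PEA (EC100); System: CHO RD-HGA16 cells carrying human TAAR1 plus Gα16; Detection: Fluo-8 fluorescence, 5 s baseline then 140 s kinetic read; Schedule: 17-24 h plating, Fluo-8 75 min 37 °C, 30 min RT; Read-out basis: % activation from peak over basal fluorescence ratio, DMSO-to-PEA scaled.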
# TAAR1 ag confirm: human TAAR1 agonism, confirmed | CHO RD-HGA16 TAAR1, Fluo-8 calcium fluorescence; scaled: DMSO 0%, maximal phenethylamine 100% | 2,400 tested, 82% active | activation, % at 3 µM | AID 651783 | shares compounds with TAAR1 agonist;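 active means activation above a cutoff set at the run's mean compound activation plus 3 SD, cut at about 39% in these data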
# Ga16 nonsel ag: counter-screen for TAAR1 agonists: nonselective agonists in parental cells | activation, % at 3 µM | 2,400 tested, 50% active | CHO-Ga16 parental, Fluo-8 calcium fluorescence; normalized to maximal ATP response, DMSO zero | AID 651787 | shares compounds with TAAR1 agonist;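 active means activation above the run cutoff, the mean activation over all tested wells plus 3 SD, cut at about 12% in these data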;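 further: 0% = DMSO wells and 100% = maximal ATP response on the peak over basal ratio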
# TAAR1 desens: TAAR1 response desensitization, agonist counter-screen; CHO RD-HGA16 hTAAR1, Fluo-8 calcium, beta-PEA response inhibition; inhibition, % at 3 µM; shares compounds with TAAR1 agonist; AID 651951; 2,400 tested, 46% active;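 active means inhibition above the run cutoff, the mean inhibition of all test compounds plus 3 SD, cut at about 49% in these data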;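 further: beta-PEA stimulus applied at its EC80; loss of beta-PEA calcium signal after compound pretreatment read as receptor desensitization; 0% = DMSO with beta-PEA at EC80 and 100% = DMSO alone without agonist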
# Ga16 antag count: counter-screen for TAAR1 agonists: nonselective Ga16 antagonists; CHO-Ga16 ATP-induced calcium, Fluo-8 fluorescence; 2,400 tested, 39% active; AID 651952; inhibition, % at 3 µM; shares compounds with TAAR1 agonist;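 active means inhibition above the plate's mean compound inhibition plus 3 SD, computed per plate, cut at about 22% in these data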;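 further: 0% = EC80 ATP with DMSO and 100% = DMSO wells without ATP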
# * hit, by the source's call; x = not tested or not shown.
SMILES,OX1R antag-1,TAAR1 antag,GalR3 antag,CHO parental Ca,OX1R antag-2,TAAR1 agonist,TAAR1 ag confirm,Ga16 nonsel ag,TAAR1 desens,Ga16 antag count
CS(=O)(=O)NN1C(=O)c2ccccc2NC12CCCC2,17,4,3,-8,2,2,x,x,x,x
Oc1cc(OCc2ccccc2)ccc1-c1[nH]ncc1-c1ccccc1,22,12,-4,20,0,1,x,x,x,x
COC(=O)c1cccc(-n2sc3ccccc3c2=O)c1,2,33,-3,-12,-3,63*,50*,22*,28,15
C=CCNCCCCOc1ccc(OCc2ccccc2)cc1,7,22,-9,-6,-10,53*,70*,15*,37,17
O=C(N/N=C/c1ccco1)c1cc(C2CC2)[nH]n1,2,13,-6,-10,5,0,x,x,x,x
Oc1ccc(CN2CCCCC2)c2cccnc12,0,-8,-1,0,-3,0,x,x,x,x
O=S(=O)(Cc1ccccc1)NCCc1cccc(Cl)c1,x,-6,-12,x,x,44*,77*,1,36,1
COc1cc(N=C2C(=O)N3c4c(cccc42)C(C)=CC3(C)C)cc(OC)c1,6,-24,-1,-15,-20,-1,x,x,x,x
O=C(c1ccc(S(=O)(=O)Nc2ccccc2)cc1)N1CCCC(C(F)(F)F)C1 (stereo not drawn),14,65*,-2,7,3,116*,99*,58*,57*,30*
CCOC(=O)c1csc(-c2csc(CCNC(=O)c3ccccc3)n2)n1,x,43,-5,x,x,8,x,x,x,x
O=C(Cc1nnc(NC(=O)Nc2ccccc2)s1)Nc1ccccc1,6,43,-5,2,9,52*,65*,2,70*,8
O=C(C(=O)N1CCc2ccccc2C1)c1cn(CC(=O)N2CCCC2)c2ccccc12,16,0,-12,-21,-10,50*,50*,3,10,11
Cc1cc(N2CCCCC2)nc(NCc2ccccc2)n1,14,64*,-8,8,-10,100*,73*,38*,71*,50*
CSc1ccc(Cn2nnc(C(=O)NCc3ccccc3)c2N)cc1,2,75*,3,5,25,98*,105*,48*,60*,41*
COc1ccc(OC)c(-c2nc(C(=O)NCC3CCCO3)cc3c2[nH]c2ccccc23)c1 (stereo not drawn),20,39,-10,-18,-37,1,x,x,x,x
O=S(=O)(/C=C/c1ccccc1)Oc1ccccc1,6,-6,-3,-18,-1,13,x,x,x,x
CC(=O)N=c1c(C#N)cc2c(=O)n3ccccc3nc2n1Cc1ccccc1,2,-18,-10,-2,15,1,x,x,x,x
COc1ccccc1N1CCN(c2ccc([N+](=O)[O-])cn2)CC1,13,27,-9,-10,-8,3,x,x,x,x
N#Cc1ccc(N=c2ssnc2Cl)cc1,0,11,0,9,3,48*,53*,44*,28,25*
O=C(COC(=O)/C=C/c1ccccc1Cl)NC1CCCCCC1,5,53*,-3,-9,-11,49*,24,5,33,11
COc1ccc(OCC(O)Cn2c(=N)n(Cc3ccccc3)c3ccccc32)cc1 (stereo not drawn),8,-25,-8,-12,-7,12,x,x,x,x
COC(=O)C1=NN(C(=O)c2cccc(Br)c2)C(O)(c2ccc(Cl)cc2)C1 (stereo not drawn),50*,71*,-1,-12,-1,93*,95*,67*,76*,62*
COc1ccc(-n2c(C)cc(C(=O)CN3C(=O)c4ccccc4C3=O)c2C)cc1,8,17,9,-15,-4,2,x,x,x,x
O=C(Cn1nnc2ccccc21)N/N=C\c1cccs1,4,20,-4,-1,-3,45*,82*,4,43,3
COc1cccc2c1-c1c(C(=O)O)cccc1C2=O,23,-18,-7,-8,-6,10,x,x,x,x
SMILES,OX1R antag-1,TAAR1 antag,GalR3 antag,CHO parental Ca,OX1R antag-2,TAAR1 agonist,TAAR1 ag confirm,Ga16 nonsel ag,TAAR1 desens,Ga16 antag count
COc1ccc(NC(=O)c2ccc(C(=O)c3ccccc3)o2)cc1,23,57*,-7,-4,5,67*,6,8,23,15
C[C@H](CO)N1C[C@H](C)[C@@H](CN(C)CC2CCCCC2)Oc2c(NS(=O)(=O)c3cn(C)cn3)cccc2C1=O,6,-14,-3,-11,-11,1,x,x,x,x
NC(=O)c1ccc(NCCc2cccs2)cc1,x,-21,-8,x,x,15,x,x,x,x
Cc1ccc(NC(=O)CN2C(=O)S/C(=C/c3ccc(O)c([N+](=O)[O-])c3)C2=O)cc1C,x,80*,-5,x,x,91*,19,7,0,8
Cc1cccc(N/C(N)=N/c2nc(C)cc(C)n2)c1,14,56*,-5,23,17,58*,80*,43*,81*,53*
COC(=O)C1=C(O)/C(=C\c2cc(C)n(-c3ccc(F)cc3)c2C)N=C1C,28,-5,-4,5,-2,6,x,x,x,x
Cc1nn(C)c(Cl)c1/C=N/OC(=O)c1ccc(F)cc1,13,11,-7,14,-35,88*,3,2,3,10
O=C(NCCc1ccccc1)c1[nH]c(C(F)(F)F)nc1-c1ccccc1,x,47,-5,x,x,69*,80*,10,58*,11
O=c1cnnc(Nc2cccc(C(F)(F)F)c2)[nH]1,7,9,2,-9,-2,11,x,x,x,x
CN1CCN(C2=C(Cl)C(=O)N(c3ccc(Cl)cc3)C2=O)CC1,-5,x,x,-7,-4,x,x,x,x,x
Cc1ccc(CNC(=O)c2cccnc2Sc2cccc(Cl)c2)cc1,5,30,-3,-11,-3,73*,82*,40*,47,35*
CCOC(=O)c1c(C)[nH]c(C)c1S(=O)(=O)N1c2ccccc2CC1C (stereo not drawn),25,-16,-5,-10,-5,49*,25,6,0,-4
O=C(NCC(c1ccco1)N1CCc2ccccc2C1)c1ccc(Br)cc1 (stereo not drawn),27,20,-5,-24,-18,45*,24,2,11,13
